Laboratory results from ChEMBL document CHEMBL5357037, “Scaffold hopping based designing of selective ALDH1A1 inhibitors to overcome cyclophosphamide resistance: synthesis and biological evaluation” (RSC Med Chem, 2024).
Activity calls are given as the source filed them. No cut-off for these calls is given here.

Assays:
[1] = target: T1, Aldehyde dehydrogenase, dimeric NADP-preferring (Homo sapiens, UniProt P30838); experiment: Inhibition of human ALDH3A1 using 4-nitrobenzaldehyde as substrate preincubated with enzyme for 15 mins followed by substrate addition in presence of NAD+ and measured for 5 mins by spectrophotometric analysis
T1 sequence (P30838 whole entry): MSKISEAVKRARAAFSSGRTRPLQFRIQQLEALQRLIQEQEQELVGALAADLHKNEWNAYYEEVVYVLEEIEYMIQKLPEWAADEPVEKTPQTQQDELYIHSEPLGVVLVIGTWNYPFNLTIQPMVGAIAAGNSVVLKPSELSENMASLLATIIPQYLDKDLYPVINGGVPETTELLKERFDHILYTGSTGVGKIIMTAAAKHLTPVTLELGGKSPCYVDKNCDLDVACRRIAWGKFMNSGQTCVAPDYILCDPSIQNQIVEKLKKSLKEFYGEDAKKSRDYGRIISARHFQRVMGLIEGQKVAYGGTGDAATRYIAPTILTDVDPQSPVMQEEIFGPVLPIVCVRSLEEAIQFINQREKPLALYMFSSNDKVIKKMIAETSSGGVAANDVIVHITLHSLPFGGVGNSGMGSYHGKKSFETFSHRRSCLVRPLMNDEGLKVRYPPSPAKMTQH
Method in brief: (§1)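 Human recombinant ALDH1A1, ALDH2 or ALDH3A1 preincubated with test compounds for 15 min at 25 °C. NADH absorbance read kinetically for 5 min. IC50 fitted from five concentrations vs %inhibition. Single-point final concentrations were 10 μM for ALDH1A1 and 100 μM for ALDH2 and ALDH3A1.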

[2] = Lipid-water partition coefficient, logP of the compound; type: physicochemical
[3] = target: T2, Aldehyde dehydrogenase 1A1 (Homo sapiens, UniProt P00352); experiment: Inhibition of human ALDH1A1 using propionaldehyde as substrate preincubated with enzyme for 15 mins followed by substrate addition in presence of NAD+ and measured for 5 mins by spectrophotometric analysis; method in brief: as §1
T2 sequence (P00352 whole entry): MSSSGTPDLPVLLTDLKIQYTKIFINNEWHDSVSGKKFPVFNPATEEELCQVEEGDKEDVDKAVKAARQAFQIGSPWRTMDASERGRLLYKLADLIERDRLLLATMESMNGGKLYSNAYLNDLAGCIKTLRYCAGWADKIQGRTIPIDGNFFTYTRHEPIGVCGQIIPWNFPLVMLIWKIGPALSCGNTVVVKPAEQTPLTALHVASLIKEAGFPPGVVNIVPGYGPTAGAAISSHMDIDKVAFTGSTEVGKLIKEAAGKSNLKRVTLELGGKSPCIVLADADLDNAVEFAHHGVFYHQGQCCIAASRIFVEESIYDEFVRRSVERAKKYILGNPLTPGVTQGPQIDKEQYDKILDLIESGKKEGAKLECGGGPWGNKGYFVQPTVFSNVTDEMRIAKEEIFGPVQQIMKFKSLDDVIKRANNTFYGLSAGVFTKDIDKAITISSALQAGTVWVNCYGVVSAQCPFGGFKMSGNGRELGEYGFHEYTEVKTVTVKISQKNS

[4] = target: T3, Aldehyde dehydrogenase, mitochondrial (Homo sapiens, UniProt P05091); experiment: Inhibition of human ALDH2 using acetaldehyde as substrate preincubated with enzyme for 15 mins followed by substrate addition in presence of NAD+ and measured for 5 mins by spectrophotometric analysis; method in brief: as §1
T3 sequence (P05091 whole entry): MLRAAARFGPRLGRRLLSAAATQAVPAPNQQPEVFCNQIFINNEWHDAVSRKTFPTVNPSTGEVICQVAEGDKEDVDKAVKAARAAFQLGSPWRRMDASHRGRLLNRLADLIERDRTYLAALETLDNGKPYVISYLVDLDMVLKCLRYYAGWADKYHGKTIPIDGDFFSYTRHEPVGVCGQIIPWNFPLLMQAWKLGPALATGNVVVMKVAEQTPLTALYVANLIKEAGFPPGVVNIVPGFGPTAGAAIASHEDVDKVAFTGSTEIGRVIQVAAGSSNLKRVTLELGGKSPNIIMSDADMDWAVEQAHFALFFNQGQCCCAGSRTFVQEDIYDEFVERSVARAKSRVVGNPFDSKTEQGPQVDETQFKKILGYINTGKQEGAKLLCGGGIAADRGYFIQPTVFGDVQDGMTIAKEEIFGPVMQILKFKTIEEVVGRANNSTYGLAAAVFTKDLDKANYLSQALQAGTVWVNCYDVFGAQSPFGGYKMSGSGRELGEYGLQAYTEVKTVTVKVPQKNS

[5] = target: T4, Aldehyde dehydrogenase, dimeric NADP-preferring (Homo sapiens) (UniProt P30838); experiment: Inhibition of human ALDH3A1 using 4-nitrobenzaldehyde as substrate at 100 uM preincubated with enzyme for 15 mins followed by substrate addition in presence of NAD+ and measured for 5 mins by spectrophotometric analysis; settings: time 20.0 min; method in brief: as §1
T4 sequence (whole entry): T1 sequence (P30838 whole entry)

[6] = target: T5, Aldehyde dehydrogenase 1A1 (Homo sapiens) (UniProt P00352); experiment: Inhibition of human ALDH1A1 using propionaldehyde as substrate at 10 uM preincubated with enzyme for 15 mins followed by substrate addition in presence of NAD+ and measured for 5 mins by spectrophotometric analysis; settings: time 20.0 min; method in brief: as §1
T5 sequence (whole entry): T2 sequence (P00352 whole entry)

[7] = target: T6, Aldehyde dehydrogenase, mitochondrial (Homo sapiens) (UniProt P05091); experiment: Inhibition of human ALDH2 using acetaldehyde as substrate at 100 uM preincubated with enzyme for 15 mins followed by substrate addition in presence of NAD+ and measured for 5 mins by spectrophotometric analysis; settings: time 20.0 min; method in brief: as §1
T6 sequence (whole entry): T3 sequence (P05091 whole entry)

MIA PaCa-2 [8] = experiment: Anticancer activity against human MIAPaCa-2 cells assessed as reduction in cell viability incubated for 19 hrs by MTT assay; type: functional, cell-based
Method in brief: (§2)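 A549 and MIA PaCa-2 cells, chosen for high ALDH1A1 expression, were obtained from NCCS. Viability was measured by MTT. Combination arms paired mafosfamide with ALDH1A1 inhibitors. Combination indices were calculated with the Chou–Talalay equation.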

A549 [9] = experiment: Anticancer activity against human A549 cells assessed as reduction in cell viability incubated for 19 hrs by MTT assay; type: functional, cell-based; method in brief: as §2
A549 [10] = experiment: Synergistic anticancer activity against human A549 cells assessed as combination index incubated for 19 hrs in presence of Mafosfamide by MTT assay; type: functional; method in brief: as §2
MIA PaCa-2 [11] = experiment: Synergistic anticancer activity against human MIAPaCa-2 cells assessed as combination index incubated for 19 hrs in presence of Mafosfamide by MTT assay; type: functional; method in brief: as §2
MIA PaCa-2 [12] = experiment: Reversal of Mafosfamide resistance in human MIAPaCa-2 cells assessed as increase in Mafosfamide sensitivity by measuring reduction in cell viability measured after 19 hrs in presence of Mafosfamide by MTT assay; type: functional, cell-based; method in brief: as §2
A549 [13] = experiment: Reversal of Mafosfamide resistance in human A549 cells assessed as increase in Mafosfamide sensitivity by measuring reduction in cell viability measured after 19 hrs in presence of Mafosfamide by MTT assay; type: functional, cell-based; method in brief: as §2
MIA PaCa-2 [14] = experiment: Anticancer activity against human MIAPaCa-2 cells assessed as reduction in cell viability at 315 uM incubated for 19 hrs by MTT assay; type: functional, cell-based
A549 [15] = experiment: Anticancer activity against human A549 cells assessed as reduction in cell viability at 370 uM incubated for 19 hrs by MTT assay; type: functional, cell-based

Compound | IC50 ([1]; read-out: IC50) [µM] | logP [2] | IC50 [3] [µM] | IC50 ([4]; read-out: IC50) [µM] | inhibition [5] | inhibition [6] | inhibition [7] | IC50 [1] | IC50 [4] | Activity (MIA PaCa-2 [8]) | Activity (A549 [9]) | CI (A549 [10]) | CI (MIA PaCa-2 [11]) | Activity (MIA PaCa-2 [12]) | Activity (A549 [13]) | Activity (MIA PaCa-2 [14]) | Activity (A549 [15])
c1ccc(Cn2c(-c3ccccc3)nc3ccccc32)cc1 | 98.3 | 4.19 | 8.67 | 95.6 |  |  |  |  |  |  |  |  |  |  |  |  | 
CN(C)c1ccc(Cn2c(-c3ccc(N(C)C)cc3)nc3ccccc32)cc1 |  | 4.02 |  |  | inactive | inactive | inactive |  |  |  |  |  |  |  |  |  | 
CC(C)CCn1c(CN2CCN(C(=O)C3CC3)CC2)nc2c1c(=O)n(C)c(=O)n2C |  |  |  |  |  |  |  |  |  |  |  |  |  | Active | Active |  | 

Continued, in another order:

IC50 ([1]; read-out: IC50) [µM] | logP [2] | IC50 [3] [µM] | IC50 ([4]; read-out: IC50) [µM] | inhibition [5] | inhibition [6] | inhibition [7] | IC50 [1] | IC50 [4] | Compound | Activity (MIA PaCa-2 [8]) | Activity (A549 [9]) | CI (A549 [10]) | CI (MIA PaCa-2 [11]) | Activity (MIA PaCa-2 [12]) | Activity (A549 [13]) | Activity (MIA PaCa-2 [14]) | Activity (A549 [15])
 | 4.17 | 0.55 |  |  |  |  | Not Active | Not Active | CN(C)c1ccc(-c2nc3ccccc3n2Cc2ccccc2)cc1 | inactive | inactive | 0.69 | 0.81 | Active | Active |  | 
 | 4.19 | 1.63 |  |  |  |  | Not Active | Not Active | COc1ccc(-c2nc3ccccc3n2Cc2ccccc2)cc1 | inactive | inactive | 0.74 | 0.84 | Active | Active |  | 
 | 4.73 | 0.32 |  |  |  |  | Not Active | Not Active | Clc1ccc(-c2nc3ccccc3n2Cc2ccccc2)cc1 |  |  | 0.91 | 0.98 | Active | Active | Active | Active
